From ChEMBL document CHEMBL2375268, “Design, synthesis and antiproliferative properties of some new 5-substituted-2-iminobenzimidazole derivatives” (Eur J Med Chem, 2013)

Legend:
[1] = tested on: HeLa; experiment: Antiproliferative activity against human HeLa cells after 24 hrs by MTS assay; assay type: functional, cell-based
Method in brief: (§1)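 Compounds taken up in DMSO at 0.5 mg/ml stock, then diluted 1:10, 1:100, 1:1000 and 1:10 000. Cells exposed 24 h; cells in unmodified medium served as control. MTS added, 4 h at 37 °C in 5% CO2/95% air, absorbance read at 490 nm. Viability given as % of untreated control per concentration, mean of three independent assays. IC50 (cancer lines) or EC50 (Lep-3) derived from plotted curves.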

[2] = Antiproliferative activity against human LEP-3 cells after 24 hrs by MTS assay; assay type: cell-based; details: LEP-3, 24 h; method in brief: as §1
[3] = tested on: MDA-MB-231; experiment: Antiproliferative activity against human MDA-MB-231 cells after 24 hrs by MTS assay; assay type: functional, cell-based; details: MDA-MB-231, 24 h; method in brief: as §1
[4] = tested on: HT-29; experiment: Antiproliferative activity against human HT-29 cells after 24 hrs by MTS assay; assay type: functional, cell-based; details: HT-29, 24 h; method in brief: as §1
[5] = tested on: HepG2; experiment: Antiproliferative activity against human HepG2 cells after 24 hrs by MTS assay; assay type: functional, cell-based; details: HepG2, 24 h; method in brief: as §1

SMILES	EC50 [1] [nM]	EC50 [3] [nM]	EC50 [4] [nM]	EC50 [5] [nM]	IC50 [4] [nM]	IC50 [3] [nM]	IC50 [1] [nM]	IC50 [5] [nM]	EC50 [2] [nM]
CCCCn1c(=N)n(CCCC)c2cc([N+](=O)[O-])ccc21	158	86	177	142	–	–	–	–	114
N#CCCCCn1c(=N)n(CCCCC#N)c2cc(C(=O)c3ccccc3)ccc21	0.015	119	46.7	94.1	–	–	–	–	68
N=c1n(CC(=O)N/N=C/c2ccc3c(c2)OCO3)c2ccc(C(=O)c3ccccc3)cc2n1CC(=O)N/N=C/c1ccc2c(c1)OCO2	0.25	–	–	10.2	2.83	6.2	–	–	0.21

Continued by falling EC50 [3], values first:

EC50 [1] [nM]	EC50 [3] [nM]	EC50 [4] [nM]	EC50 [5] [nM]	IC50 [4] [nM]	IC50 [3] [nM]	IC50 [1] [nM]	IC50 [5] [nM]	SMILES	EC50 [2] [nM]
–	17	24.5	–	–	–	117	7.27	N=c1n(CC(=O)N/N=C/c2ccc(F)cc2)c2ccc([N+](=O)[O-])cc2n1CC(=O)N/N=C/c1ccc(F)cc1	12.2
–	0.28	–	70.1	0.64	–	–	–	CCOC(=O)Cn1c(=N)n(CC(=O)OCC)c2cc(C(=O)c3ccccc3)ccc21	73
